Results taken from ChEMBL document CHEMBL3272138, “Prostaglandins and congeners. 16. Synthesis and bronchodilator activity of dl-11-doexy-3-thiaprostaglandins” (1977).

What was measured:
Canis familiaris [1] = test: Bronchodilatory activity in anesthetized dog assessed as inhibition of pilocarpine-induced bronchospasms at 16 to 32 ug/kg administered through aerosol 15 mins post challenge measured up to 1 hr; type: functional, Canis lupus familiaris
In short: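 Anesthetized dogs receive a pilocarpine injection of 400 µg/kg, followed by a pilocarpine perfusion of 4 µg/kg/min, to produce a long-acting bronchospasm. Airway resistance must rise to at least 200-300% of the resting value. After a 15-min control period, compound is given by ultrasonic aerosol. Read-out is percent inhibition of the pilocarpine bronchoconstriction, followed over the 1 h experiment.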

Cavia porcellus [2] = test: Bronchodilator activity in Hartley guinea pig assessed as inhibition of serotonin-induced bronchoconstriction at 3.2 mg/kg, iv administered 2 mins post serotonin challenge as 3 to 4 doses in 15 mins interval; type: functional
In short: (§1)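 Urethane (1.5 g/kg ip) anesthetized, gallamine-curarized, ventilated guinea pigs. Spasms were induced by 12-s iv jugular injections every 5 min to raise tracheal pressure 20–50 cm water: acetylcholine 40–150, histamine 5.6–22.5, or serotonin 7.5–30 μg/kg. The drug was given iv over 1 min, 2 min after three stable control spasms. Salts were given as such and esters in 10% aqueous ethanol. Spasm amplitude was expressed as percent variation vs control, with ≥4 animals per spasmogen.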

Cavia porcellus [3] = test: Bronchodilator activity in Hartley guinea pig assessed as inhibition of acetylcholine-induced bronchoconstriction at 3.2 mg/kg, iv administered 2 mins post acetylcholine challenge as 3 to 4 doses in 15 mins interval; type: functional; in short: as §1
Cavia porcellus [4] = test: Bronchodilator activity in iv dosed Hartley guinea pig assessed as inhibition of histamine-induced bronchoconstriction administered 2 mins post histamine challenge as 3 to 4 doses in 15 mins interval; type: functional
In short: (§2)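 Guinea pigs under urethane anesthesia, gallamine-paralyzed and artificially ventilated (60 strokes/min). Bronchospasm was evoked by iv acetylcholine (40–150), histamine (5.6–22.5) or serotonin (7.5–30 μg/kg), giving a 20–50 cm water rise in tracheal pressure, every 5 min. Three or four log-spaced iv doses (esters in 10% aqueous ethanol) were given at 15-min intervals, with ≥4 animals per spasmogen. ED50 (–50% variation of the first spasm) came from a semilog regression; if never reached, ED50 > maximal dose.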

Cavia porcellus [5] = test: Bronchodilator activity in iv dosed Hartley guinea pig assessed as inhibition of serotonin-induced bronchoconstriction administered 2 mins post serotonin challenge as 3 to 4 doses in 15 mins interval; type: functional; in short: as §2
Canis familiaris [6] = test: Bronchodilatory activity in anesthetized dog assessed as inhibition of pilocarpine-induced bronchospasms compound administered through aerosol 15 mins post challenge measured up to 1 hr; type: functional; conditions: Canis lupus familiaris, inhaled or nasal
In short: (§3)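 In anesthetized dogs, a long-lasting bronchospasm was induced by pilocarpine, 400 µg/kg injection then 4 µg/kg/min perfusion, requiring an airway resistance increase of at least 200–300% over resting. After a 15-min control period, the compound was delivered by ultrasonic aerosol. Inhibition of bronchoconstriction was followed for the 1-h experiment.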

Cavia porcellus [7] = test: Bronchodilator activity in iv dosed Hartley guinea pig assessed as inhibition of acetylcholine-induced bronchoconstriction administered 2 mins post acetylcholine challenge as 3 to 4 doses in 15 mins interval; type: functional; conditions: for ED50: Cavia porcellus, Hartley, iv; in short: as §2
Cavia porcellus [8] = test: Bronchodilator activity in Hartley guinea pig assessed as inhibition of histamine-induced bronchoconstriction at 3.2 mg/kg, iv administered 2 mins post histamine challenge as 3 to 4 doses in 15 mins interval; type: functional; in short: as §1
Canis familiaris [9] = test: Bronchodilatory activity in anesthetized dog assessed as inhibition of pilocarpine-induced bronchospasms at 0.016 to 0.032 ug/kg administered through aerosol 15 mins post challenge measured up to 1 hr; type: functional, Canis lupus familiaris; in short: as §3

| SMILES | inhibition in vivo at 3.2 mg/kg (Cavia porcellus [2]) [%] | inhibition in vivo at 3.2 mg/kg (Cavia porcellus [3]) [%] | ED50 (Cavia porcellus [4]) [mg/kg] | ED50 (Cavia porcellus [5]) [mg/kg] | ED50 (Cavia porcellus [7]) [mg/kg] | also measured |
| --- | --- | --- | --- | --- | --- | --- |
| CC(C)NC[C@H](O)c1ccc(O)c(O)c1 [LEVISOPRENALINE] | – | – | – | – | – | inhibition (INH) (Canis familiaris [1]): 80% |
| CCCCC[C@](C)(O)/C=C/C1CCC(=O)[C@@H]1CCCSCC(=O)O (mixture of isomers) | < 50 | < 50 | 2.99 | – | – | – |
| CCCCC[C@H](O)/C=C/C1CCC(=O)[C@@H]1CCCCSCC(=O)O (mixture of isomers) | – | – | 0.00507 | 0.00129 | 0.00514 | ED50 (Canis familiaris [6]): 0.0016 mg/kg |
| CCCCC(C)(C)[C@H](O)/C=C/C1CCC(=O)[C@@H]1CCCCCSCC(=O)O (mixture of isomers) | < 50 | < 50 | – | – | – | inhibition in vivo at 3.2 mg/kg (Cavia porcellus [8]): < 50% |
| CCCCC[C@@H](O)/C=C/C1CCC(=O)[C@@H]1CCCCCSCC(=O)O (mixture of isomers) | < 50 | < 50 | – | – | – | inhibition in vivo at 3.2 mg/kg (Cavia porcellus [8]): < 50% |
| CCCCC[C@H](O)/C=C/C1CCC(=O)[C@@H]1CCCCCSCC(=O)O (mixture of isomers) | < 50 | < 50 | – | – | – | inhibition in vivo at 3.2 mg/kg (Cavia porcellus [8]): < 50% |
| CCCCC[C@](C)(O)/C=C/C1CCC(=O)[C@@H]1CCCCCCC(=O)O (mixture of isomers) | – | – | 0.00424 | 0.00699 | – | MED50 (Cavia porcellus [7]): 0.0032 mg/kg |
| CCCCC(C)(C)[C@H](O)/C=C/C1CCC(=O)[C@@H]1CCCCCCC(=O)O (mixture of isomers) | – | – | 0.00417 | 0.0259 | 0.0429 | – |
| CCCCC[C@H](O)/C=C/C1CCC(=O)[C@@H]1CCCSCC(=O)O (mixture of isomers) | < 50 | < 50 | – | – | – | inhibition in vivo at 3.2 mg/kg (Cavia porcellus [8]): < 50% |
| CCCCC[C@@H](O)/C=C/C1CCC(=O)[C@@H]1CCCCSCC(=O)O (mixture of isomers) | – | – | 0.0113 | 0.0233 | – | MED50 (Cavia porcellus [7]): 0.2 mg/kg |
| CCCCCC(O)/C=C/C1C(O)CC(=O)C1CCCCCCC(=O)O (stereo unspecified) | – | – | – | – | – | inhibition (INH) (Canis familiaris [9]): 70% |
| CCCCC(C)(C)[C@@H](O)/C=C/C1CCC(=O)[C@@H]1CCCCSCC(=O)O (mixture of isomers) | – | – | 0.324 | 0.032 | – | – |
| CCCCC(C)(C)[C@H](O)/C=C/C1CCC(=O)[C@@H]1CCCCSCC(=O)O (mixture of isomers) | – | – | 0.0242 | 0.0523 | 0.604 | – |
| CCCCC[C@](C)(O)/C=C/C1CCC(=O)[C@@H]1CCCCSCC(=O)O (mixture of isomers) | – | – | 0.00185 | 0.0054 | 0.0193 | – |
| CCCCC[C@H](O)/C=C/C1CCC(=O)C1CCCCCCC(=O)O (mixture of isomers) | – | – | 0.0034 | 0.000397 | 0.032 | – |
